The record followed here is ChEMBL document CHEMBL1134624, “Potent and selective ET-A antagonists. 1. Syntheses and structure-activity relationships of N-(6-(2-(aryloxy)ethoxy)-4-pyrimidinyl)sulfonamide derivatives” (J Med Chem, 2001).

Each structure is given as a SMILES string.

One experiment has as its target T1, Endothelin-1 receptor (Sus scrofa, UniProt Q29010).
T1 sequence (Q29010 whole entry): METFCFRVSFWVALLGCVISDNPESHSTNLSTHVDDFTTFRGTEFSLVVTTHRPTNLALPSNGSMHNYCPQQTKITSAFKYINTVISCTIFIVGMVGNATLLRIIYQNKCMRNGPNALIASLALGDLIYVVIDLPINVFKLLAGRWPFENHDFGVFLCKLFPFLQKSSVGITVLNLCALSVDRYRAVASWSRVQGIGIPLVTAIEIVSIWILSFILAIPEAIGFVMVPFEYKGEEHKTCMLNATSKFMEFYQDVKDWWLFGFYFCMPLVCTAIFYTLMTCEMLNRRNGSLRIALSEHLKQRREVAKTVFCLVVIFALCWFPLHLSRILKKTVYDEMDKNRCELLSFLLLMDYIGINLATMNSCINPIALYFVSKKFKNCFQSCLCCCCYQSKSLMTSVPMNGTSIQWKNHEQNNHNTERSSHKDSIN
Put plainly: In vitro inhibition of [125I]ET1 binding to Endothelin A receptor in porcine aortic membrane from endothelial cells. The experiment is classed as cell membranes. As to conditions: in the assay text read “with endothelium removed” for “from endothelial cells”. In outline:
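Endothelium-free porcine aorta homogenized in 10 mM MOPS (pH 7.4) with 20% sucrose. Membranes spun 1000g 15 min, then supernatant 90000g 45 min, and resuspended in 5 mM HEPES-Tris. Incubated with 20 pM final 125I-ET-1 and graded compound concentrations in 50 mM Tris-HCl pH 7.4, 0.1% BSA, protease inhibitors, EDTA, 2 h at 25 °C. Filtered, washed, gamma-counted.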
`COc1cccc(Oc2c(NS(=O)(=O)c3ccc(C(C)(C)C)cc3)ncnc2OCCOc2ccccc2)c1` came in with an IC50 of 65 nM. Still for that read-out and setting: under `COc1ccc(S(=O)(=O)Nc2ncnc(OCCOc3ncc(Br)cn3)c2-c2ccc(C)cc2)cc1` stands 0.76 nM; under `Cc1ccc(-c2c(NS(=O)(=O)c3ccc4ccccc4c3)ncnc2OCCOc2ncc(Br)cn2)cc1`, 1 nM; under `CSc1cnc(OCCOc2ncnc(NS(=O)(=O)c3ccc(C(C)(C)C)cc3)c2-c2ccc(C)s2)nc1`, 0.16 nM. Still for that read-out and setting: under `COc1ccccc1Oc1c(NS(=O)(=O)c2ccc(C(C)(C)C)cc2)ncnc1OCCOc1ncc(Br)cn1` stands 0.0039 nM; under `COc1ccc(S(=O)(=O)Nc2ncnc(OCCOc3ncc(Br)cn3)c2-c2ccc(C)cc2)cc1OC`, 0.64 nM. Still for that read-out and setting: in the case of `CSc1cnc(OCCOc2ncnc(NS(=O)(=O)c3ccc(C(C)(C)C)cc3)c2-c2ccco2)nc1` it was 2.9 nM; in that of `Cc1ccc(-c2c(NS(=O)(=O)c3ccc(C(C)(C)C)cc3)ncnc2OCCOc2ncc(Br)cn2)cc1`, less than 0.001 nM. `COc1cnc(OCCOc2ncnc(NS(=O)(=O)c3ccc(C(C)(C)C)cc3)c2-c2ccc(C)cc2)nc1` [listing 1 of 2 here]: the concentration for half-maximal inhibition (IC50) worked out at 0.0017 nM.

As for `COc1cccc(Oc2c(NS(=O)(=O)c3ccc(C(C)(C)C)cc3)ncnc2OCCOc2cccnn2)c1`, the IC50 is 51.4 nM.

For the compound `COc1cccc(Oc2c(NS(=O)(=O)c3ccc(C(C)(C)C)cc3)ncnc2OCCOc2nccc(C)n2)c1`, the IC50 was 39.4 nM. `COc1cccc(Oc2c(NS(=O)(=O)c3ccc(C(C)(C)C)cc3)ncnc2OCCOc2ccccn2)c1` had an IC50 of 8.8 nM.

Consider `COc1cccc(Oc2c(NS(=O)(=O)c3ccc(C(C)(C)C)cc3)ncnc2OCCOc2ncccn2)c1`, for which the IC50 was 1.9 nM. On to `COc1cnc(OCCOc2ncnc(NS(=O)(=O)c3ccc(C(C)(C)C)cc3)c2Oc2cccc(OC)c2)nc1`, for which the half-maximal inhibitory concentration (IC50) turned out to be 0.015 nM. On to `COc1ccccc1Oc1c(NS(=O)(=O)c2ccc(C(C)(C)C)cc2)ncnc1OCCOc1ncc(SC)cn1`, for which the IC50 worked out at 0.37 nM.

For `Cc1ccc(-c2c(NS(=O)(=O)c3cccs3)ncnc2OCCOc2ncc(Br)cn2)cc1`, the IC50 stood at 3.1 nM.

As to `COc1cccc(Oc2c(NS(=O)(=O)c3ccc(C(C)(C)C)cc3)ncnc2OCCOc2ncc(Br)cn2)c1`, the half-maximal inhibitory concentration (IC50) came to 0.051 nM.

`COc1cccc(Oc2c(NS(=O)(=O)c3ccc(C(C)(C)C)cc3)ncnc2OCCOc2cnc3ccccc3n2)c1` showed an IC50 of 45.4 nM.

As for `CSc1cnc(OCCOc2ncnc(NS(=O)(=O)c3ccc(C(C)(C)C)cc3)c2-c2ccc(C(F)(F)F)cc2)nc1`, the half-inhibitory concentration (IC50) worked out at 0.0017 nM. Regarding `COc1cccc(Oc2c(NS(=O)(=O)c3ccc(C(C)(C)C)cc3)ncnc2OCCOc2ncc(C)cn2)c1`, the IC50 was 0.86 nM. With `COc1cccc(Oc2c(NS(=O)(=O)c3ccc(C(C)(C)C)cc3)ncnc2OCCOc2ncc(Cl)cn2)c1`, the half-maximal inhibitory concentration (IC50) was determined as 0.059 nM. `COCCOc1ncnc(NS(=O)(=O)c2ccc(C(C)(C)C)cc2)c1Oc1cccc(OC)c1` had an IC50 of 92 nM. The same measure, in the same setting: under `Cc1ccc(-c2c(NS(=O)(=O)c3ccc(C(F)(F)F)cc3)ncnc2OCCOc2ncc(Br)cn2)cc1` stands 1.4 nM; under `COc1cccc(Oc2c(NS(=O)(=O)c3ccc(C(C)(C)C)cc3)ncnc2OCCNc2ncccn2)c1`, greater than 100 nM; under `CSc1cnc(OCCOc2ncnc(NS(=O)(=O)c3ccc(C(C)(C)C)cc3)c2-c2ccc(C(C)C)cc2)nc1`, 1.2 nM. In the case of `COc1cccc(-c2c(NS(=O)(=O)c3ccc(C(C)(C)C)cc3)ncnc2OCCOc2ncc(SC)cn2)c1`, the half-inhibitory concentration (IC50) was determined as 0.028 nM. `COc1ccccc1Sc1c(NS(=O)(=O)c2ccc(C(C)(C)C)cc2)ncnc1OCCOc1ncc(Br)cn1` showed an IC50 of 0.018 nM. Take `Cc1ccc(-c2c(NS(=O)(=O)c3ccc(-c4ccccn4)s3)ncnc2OCCOc2ncc(Br)cn2)cc1`: the 50% inhibitory concentration (IC50) is 3.4 nM. `CSc1cnc(OCCOc2ncnc(NS(=O)(=O)c3ccc(C(C)(C)C)cc3)c2-c2ccc(C)cc2)nc1` had an IC50 of less than 0.001 nM. On the same count and under the same terms, under `Cc1ccc(-c2c(NS(=O)(=O)c3ccc(C(C)(C)C)cc3)ncnc2OCCOc2ncc(-c3ccco3)cn2)cc1` stands less than 0.001 nM; under `Cc1ccc(-c2c(NS(=O)(=O)c3ccc(I)cc3)ncnc2OCCOc2ncc(Br)cn2)cc1`, 1 nM. Still for that read-out and setting: under `CSc1cnc(OCCOc2ncnc(NS(=O)(=O)c3ccc(C(C)(C)C)cc3)c2-c2ccc3ccccc3c2)nc1` stands 0.29 nM; under `COc1cccc(Oc2c(NS(=O)(=O)c3ccc(C(C)(C)C)cc3)ncnc2OCCOc2nccc(OC)n2)c1`, greater than 100 nM.

The compound `COc1ccc(-c2c(NS(=O)(=O)c3ccc(C(C)(C)C)cc3)ncnc2OCCOc2ncc(SC)cn2)cc1OC` showed an IC50 of 0.0085 nM. `COc1cccc(Oc2c(NS(=O)(=O)c3ccc(C(C)(C)C)cc3)ncnc2OCCOc2nccc3ccccc23)c1` returned an IC50 greater than 100 nM. As to `Cc1ccc(-c2c(NS(=O)(=O)c3ccc(C(C)(C)C)cc3)ncnc2OCCOc2ncc(-c3ccccn3)cn2)cc1`, the IC50 came out at 0.036 nM. On to `Cc1ccc(-c2c(NS(=O)(=O)c3cccc4ccccc34)ncnc2OCCOc2ncc(Br)cn2)cc1`, for which the half-inhibitory concentration (IC50) was determined as 22 nM. Still for that read-out and setting: under `Cc1ccc(-c2c(NS(=O)(=O)c3ccc(C(C)C)cc3)ncnc2OCCOc2ncc(Br)cn2)cc1` stands 0.16 nM; under `COc1cccc(Oc2c(NS(=O)(=O)c3ccc(C(C)(C)C)cc3)ncnc2OCCOCc2ccccc2)c1`, 170 nM. Same read-out and setting: under `Cc1ccc(-c2c(NS(=O)(=O)c3ccc(C(C)(C)C)cc3)ncnc2OCCOc2ncccn2)cc1` stands 0.11 nM. Same read-out and setting: under `Cc1ccc(-c2c(NS(=O)(=O)c3ccc(C(C)(C)C)cc3)ncnc2OCCOc2ncc(Cl)cn2)cc1` [listing 1 of 2 here] stands less than 0.001 nM; under `CCC(C)(C)c1ccc(S(=O)(=O)Nc2ncnc(OCCOc3ncc(Br)cn3)c2-c2ccc(C)cc2)cc1`, less than 0.001 nM; under `COc1cccc(Oc2c(NS(=O)(=O)c3ccc(C(C)(C)C)cc3)ncnc2OCCOc2ccncn2)c1`, 1.2 nM. `Cc1ccc(-c2c(NS(=O)(=O)c3ccc(C(C)(C)C)cc3)ncnc2OCCO)cc1`: the half-inhibitory concentration (IC50) was greater than 100 nM. Take `COc1cccc(Oc2c(NS(=O)(=O)c3ccc(C(C)(C)C)cc3)ncnc2OCCOc2cnccn2)c1`: the IC50 is 24.5 nM.

`COc1ccc(-c2c(NS(=O)(=O)c3ccc(C(C)(C)C)cc3)ncnc2OCCOc2ncc(SC)cn2)cc1`: the half-inhibitory concentration (IC50) is less than 0.001 nM. On the same count and under the same terms, under `CSc1cnc(OCCOc2ncnc(NS(=O)(=O)c3ccc(C(C)(C)C)cc3)c2-c2ccc3c(c2)OCO3)nc1` stands 0.0011 nM; under `COc1cccc(Oc2c(NS(=O)(=O)c3ccc(C(C)(C)C)cc3)ncnc2SCCOc2ncccn2)c1`, 25.8 nM; under `COc1cccc(Oc2c(NS(=O)(=O)c3ccc(C(C)(C)C)cc3)ncnc2OCCOc2ccc3ccccc3n2)c1`, 15.2 nM.

Compound `Cc1ccc(-c2c(NS(=O)(=O)c3ccc(C(C)(C)C)cc3)ncnc2OCCOc2ncc(-c3ccsc3)cn2)cc1` showed an IC50 of less than 0.001 nM.

In turn, `COc1cccc(Oc2c(NS(=O)(=O)c3ccc(C(C)(C)C)cc3)ncnc2OCCOc2nccs2)c1` registered an IC50 of 12 nM.

For `CCc1ccc(-c2c(NS(=O)(=O)c3ccc(C(C)(C)C)cc3)ncnc2OCCOc2ncc(SC)cn2)cc1`, the IC50 was 0.013 nM. Regarding `Cc1ccc(-c2c(NS(=O)(=O)c3ccc(Br)cc3)ncnc2OCCOc2ncc(Br)cn2)cc1`, the IC50 came out at 2.8 nM. For `Cc1ccc(-c2c(NS(=O)(=O)c3ccc(C(C)(C)C)cc3)ncnc2OCCOc2ncc(-c3cccs3)cn2)cc1`, the 50% inhibitory concentration (IC50) is less than 0.001 nM. Still for that read-out and setting: in the case of `COc1cccc(Oc2c(NS(=O)(=O)c3ccc(C(C)(C)C)cc3)ncnc2OCCCc2ncccn2)c1` it was greater than 100 nM; in that of `CSc1cnc(OCCOc2ncnc(NS(=O)(=O)c3ccc(C(C)(C)C)cc3)c2-c2ccc(Cl)cc2)nc1`, less than 0.001 nM. `CSc1cnc(OCCOc2ncnc(NS(=O)(=O)c3ccc(C(C)(C)C)cc3)c2-c2ccncc2)nc1` displayed an IC50 of 9.9 nM. On the same count and under the same terms, in the case of `COc1cccc(Oc2c(NS(=O)(=O)c3ccc(C(C)(C)C)cc3)ncnc2OCCCOc2ncc(C)cn2)c1` it was 93.5 nM; in that of `CSc1cnc(OCCOc2ncnc(NS(=O)(=O)c3ccc(C(C)(C)C)cc3)c2-c2cccs2)nc1`, 0.89 nM.

`COc1cccc(Oc2c(NCCOc3ncccn3)ncnc2NS(=O)(=O)c2ccc(C(C)(C)C)cc2)c1`: the IC50 turned out to be 6.2 nM.

In the next experiment the target is T2, Endothelin receptor type B (Homo sapiens, UniProt P24530).
T2 sequence (P24530 whole entry): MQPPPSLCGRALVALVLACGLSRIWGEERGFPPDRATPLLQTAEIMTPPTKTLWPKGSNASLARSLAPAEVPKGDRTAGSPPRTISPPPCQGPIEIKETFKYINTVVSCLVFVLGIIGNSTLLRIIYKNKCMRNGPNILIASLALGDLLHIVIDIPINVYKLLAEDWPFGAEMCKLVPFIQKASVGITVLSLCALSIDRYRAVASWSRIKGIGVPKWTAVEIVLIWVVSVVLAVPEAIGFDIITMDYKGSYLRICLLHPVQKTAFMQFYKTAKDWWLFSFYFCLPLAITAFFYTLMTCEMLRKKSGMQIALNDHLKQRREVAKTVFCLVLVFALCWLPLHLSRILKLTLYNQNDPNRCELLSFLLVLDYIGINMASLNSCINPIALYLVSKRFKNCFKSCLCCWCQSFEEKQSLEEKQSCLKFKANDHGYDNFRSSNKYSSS
Put plainly: In vitro for specific binding of [125I]ET1 to GHcell expressed in Endothelin B receptor.
Conditions: not given
`Cc1ccc(-c2c(NS(=O)(=O)c3ccc(C(C)(C)C)cc3)ncnc2OCCOc2ncc(Cl)cn2)cc1` [listing 2 of 2 here] registered an IC50 of 28 nM.

`COc1cnc(OCCOc2ncnc(NS(=O)(=O)c3ccc(C(C)(C)C)cc3)c2-c2ccc(C)cc2)nc1` [listing 2 of 2 here] yielded an IC50 of 240 nM.
